Experimental data: ChEMBL document CHEMBL4346740, “Development of novel lithocholic acid derivatives as vitamin D receptor agonists” (Bioorg Med Chem, 2019)
The source made the active and inactive calls. The calls are words filed in the database; no cut-off is given here.

Legend:
[1] = molecular target: T1, Vitamin D3 receptor (Homo sapiens) (UniProt P11473); test: Transactivation of human VDR expressed in COS-7 cells transfected with mouse […] for 24 hrs by luciferase based reporter gene assay; assay type: cell-based
T1 sequence (whole entry): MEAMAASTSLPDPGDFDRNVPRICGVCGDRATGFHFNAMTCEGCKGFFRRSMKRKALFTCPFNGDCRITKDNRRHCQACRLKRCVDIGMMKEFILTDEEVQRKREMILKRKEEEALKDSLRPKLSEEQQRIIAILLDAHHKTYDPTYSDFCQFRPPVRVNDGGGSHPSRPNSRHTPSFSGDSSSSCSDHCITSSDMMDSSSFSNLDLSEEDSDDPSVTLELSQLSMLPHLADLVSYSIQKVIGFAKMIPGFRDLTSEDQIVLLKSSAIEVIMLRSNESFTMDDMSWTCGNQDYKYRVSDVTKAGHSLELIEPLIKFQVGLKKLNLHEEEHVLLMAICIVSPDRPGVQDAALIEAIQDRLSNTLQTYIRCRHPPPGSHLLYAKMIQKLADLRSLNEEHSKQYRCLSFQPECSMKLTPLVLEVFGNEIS
Procedure, shortened: (§1)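 COS-7 cells in DMEM with 5% FCS, lipofected at 24 h with SPPx3-TK-LUC (three mouse osteopontin VDRE copies), pCMX-hVDR and pRL-CMV. After 4 h, switched to DMEM with 1% FCS. Next day, compound, 1α,25(OH)2D3 or ethanol vehicle added for 24 h. Lysate luciferase normalized to sea pansy internal control; triplicate.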

[2] = molecular target: T2, Vitamin D3 receptor (Bos taurus) (UniProt Q28037); test: Displacement of [3H]1alpha,25(OH)2D3 from bovine thymus VDR incubated for 19 hrs by radioactivity based competitive binding assay
T2 sequence (whole entry): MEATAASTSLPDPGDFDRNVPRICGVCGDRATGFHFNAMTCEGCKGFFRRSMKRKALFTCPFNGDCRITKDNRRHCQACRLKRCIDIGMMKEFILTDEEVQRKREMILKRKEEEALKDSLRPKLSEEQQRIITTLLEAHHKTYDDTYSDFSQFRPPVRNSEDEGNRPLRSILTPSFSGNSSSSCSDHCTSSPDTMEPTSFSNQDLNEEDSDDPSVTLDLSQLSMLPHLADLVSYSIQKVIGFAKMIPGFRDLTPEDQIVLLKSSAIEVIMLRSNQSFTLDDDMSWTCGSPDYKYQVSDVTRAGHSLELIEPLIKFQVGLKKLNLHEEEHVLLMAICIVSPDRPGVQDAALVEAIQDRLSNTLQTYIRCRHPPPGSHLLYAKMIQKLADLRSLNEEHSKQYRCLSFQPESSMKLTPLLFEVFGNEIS
Procedure, shortened: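 Bovine thymus VDR in 0.05 M phosphate buffer (pH 7.4) with 0.3 M KCl and 5 mM DTT. Incubated 19 h at 4 °C with 0.072 nM [3H]1α,25(OH)2D3 plus graded amounts of analog or vehicle. Bound and free ligand separated on dextran-coated charcoal (20 min, 4 °C), then centrifuged at 1000g. Supernatant radioactivity counted; run in duplicate.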

[3] = molecular target: T1, Vitamin D3 receptor (Homo sapiens); test: Transactivation of VDR in human […] cell assessed as cell differentiation at 10^-5 M measured after 4 days by NBT dye-based assay
Procedure, shortened: (§2)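 HL-60 cells grown in RPMI-1640 with 5% FBS, diluted to 8.0 × 10^4 cells/mL. Compound added from ethanol solution; ethanol-only control; 1α,25(OH)2D3 run alongside each time. Incubated 4 days at 37 °C, 5% CO2. Cells then exposed 20 min at 37 °C to 0.2% NBT with TPA (200 ng/mL) in PBS. Formazan-positive percentage scored in at least 200 cells.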

[4] = molecular target: T1, Vitamin D3 receptor (Homo sapiens); test: Transactivation of VDR in human […] cell assessed as cell differentiation at 10^-7 to 10^-5 M measured after 4 days by NBT dye-based assay; procedure, shortened: as §2
[5] = molecular target: T1, Vitamin D3 receptor (Homo sapiens); test: Transactivation of human VDR expressed in COS-7 cells transfected with mouse osteopontin VDRE at >1 uM measured after 24 hrs by luciferase based reporter gene assay; assay type: cell-based; procedure, shortened: as §1

Row | SMILES | Activity [1] | Activity [4] | other results
1 | C[C@H](CCC(=O)O)[C@H]1CC[C@H]2[C@@H]3CC[C@@H]4C[C@H](OS(C)(=O)=O)CC[C@]4(C)[C@H]3CC[C@]12C | Active | – | Activity [2]: Active
2 | CC(=O)O[C@@H]1CC[C@@]2(C)[C@H](CC[C@@H]3[C@@H]2CC[C@]2(C)[C@@H]([C@H](C)CCC(=O)O)CC[C@@H]32)C1 | Active | – | Activity [3]: Active
3 | COC(=O)O[C@@H]1CC[C@@]2(C)[C@H](CC[C@@H]3[C@@H]2CC[C@]2(C)[C@@H]([C@H](C)CCC(=O)O)CC[C@@H]32)C1 | – | inactive | –
4 | C[C@H](CCC(=O)O)[C@H]1CC[C@H]2[C@@H]3CC[C@@H]4C[C@H](OC(=O)c5ccccc5)CC[C@]4(C)[C@H]3CC[C@]12C | – | inactive | –
5 | C[C@H](CCC(=O)O)[C@H]1CC[C@H]2[C@@H]3CC[C@@H]4C[C@H](NS(C)(=O)=O)CC[C@]4(C)[C@H]3CC[C@]12C | – | Active | –
6 | C[C@H](CCC(=O)O)[C@H]1CC[C@H]2[C@@H]3CC[C@@H]4C[C@H](OC(=O)C(F)(F)F)CC[C@]4(C)[C@H]3CC[C@]12C | – | inactive | Activity [5]: Active
